Results on 97 compounds are retold here after ChEMBL document CHEMBL4513216, “Probing the Open Global Health Chemical Diversity Library for Multistage-Active Starting Points for Next-Generation Antimalarials” (ACS Infect Dis, 2020).

The nature of the series: Toxicity liver stage against HepG2, at 10uM. To be noted: human, HepG2-A16-CD81EGFP cells; read-out: INHIBITION
It is filed as cell-based. Also on record: test concentration 10 uM, cell line HepG2-A16-CD81EGFP. In a few lines: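 Uninfected HepG2-A16-CD81EGFP cells, 3 × 10^3 per well, 1536-well, plated on prespotted compound at 10 μM final, parasite-free screening media added to match infected plates; puromycin 10 μM positive, DMSO 0.5% negative; run in parallel with 48 h PbLuc assay at 37 °C, 5% CO2; viability by CellTiter-Glo luminescence, normalized to controls.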
In the case of `CS(=O)(=O)C1=C(O)C(=O)N(c2ccccc2)C1c1ccccc1` (configuration not stated), the cytotoxicity at 10 µM was -1.06%.

`COc1cccc(NC(=O)C2CC(=O)n3cnnc3S2)c1` (configuration not stated): the cytotoxicity at 10 µM was 2.27%. `COc1cccc2c1ccn2CCNC(C)=O`: the cytotoxicity at 10 µM was determined as 1.89%. Next, `COc1ccc2c(c1)c(C(=O)Nc1n[nH]c(C(C)C)n1)cn2C(C)C`: -26.8%; `Cn1c(C(F)(F)F)nn(CCNC(=O)Nc2ccccc2Cl)c1=O`: 13.4%.

In the case of `Cc1ncn(CCNC(=O)Nc2ccc(F)c(Cl)c2)c(=O)c1C`, the cytotoxicity at 10 µM is -2.93%. Next, `CS(=O)(=O)C1CCN(S(=O)(=O)c2ccc(F)c(F)c2)C1` (configuration not stated): -9.52%; `Cc1nsc(C(=O)NCCc2ccc(Cl)cc2)n1`: 2.09%; `O=C(Cc1ccsc1)N1CCC2(CCCN(CC3CCOCC3)C2)C1` (configuration not stated): -135%.

For the compound `CCOCC1CN(C(=O)N2CCCC2)Cc2cnn(C)c21` (configuration not stated), the cytotoxicity at 10 µM was -0.96%. As for `Cc1ccc(CN2CC[C@H]3C[C@H](c4nc(C5CC5)cs4)O[C@@H]3C2)o1`, the figure is 3.81%. With `CCOCC1CN(C(=O)c2ccoc2)Cc2nn(C)cc21` (configuration not stated), the cytotoxicity at 10 µM was found to be 0.254%.

Consider `COCC(=O)N1CCC2(CCN(c3cnn(C)c3)C2=O)C1` (configuration not stated), for which the cytotoxicity at 10 µM stood at 0.486%. As for `CC(C)CCNC(=O)C1CCN(c2ccc3nnc(C(C)C)n3n2)CC1`, the figure is 1.68%; as for `CN(C)C(=O)c1nc2c(s1)CCN(C(=O)c1ccc(Cl)cc1)CC2`, -14.2%; as for `CCCNC(=O)NC(C)c1ccccn1` (configuration not stated), -8.26%.

Regarding `Cc1ccnc(C2(C)CCCN2S(=O)(=O)c2cccnc2)n1` (configuration not stated), the cytotoxicity at 10 µM was determined as 5.95%.

`CC(=O)N1CCCC1(C)c1nc(C)no1` (configuration not stated): the cytotoxicity at 10 µM was 2.71%. Next, `Cc1cnc2[nH]c(C(F)(F)F)c(CN3CCSCC3)c2c1`: 13.3%; `Cc1cc(C)nc(C2CCCN2C(=O)c2cnccn2)n1` (configuration not stated): 3.74%. As for `CNc1nccnc1C1CN(Cc2ccc3[nH]ccc3c2)CCO1` (configuration not stated), the figure is -2.52%. On to `Cc1nn(C)cc1CN1CCC(C2Nc3ccccc3S(=O)(=O)N2)CC1` (configuration not stated), for which the cytotoxicity at 10 µM is -2.19%.

For the compound `Cc1ccnc2c1NC(=O)CN2C(=O)CCc1cccs1`, the cytotoxicity at 10 µM is -19.5%. Next, `CCN(CC)C(CNC(=O)c1cccnc1-n1cncn1)c1ccsc1` (configuration not stated): -146%; `CC(NC(=O)N1CCC1)c1ccc(S(N)(=O)=O)cc1` (configuration not stated): -8.64%; `CNC(=O)c1cccc(CCNS(C)(=O)=O)c1`: 13.4%. As for `Cc1cc(C)n(CC2CCCCN2CC(=O)Nc2c(C)n[nH]c2C)n1` (configuration not stated), the figure is -1.92%; as for `COCC(C)NC(=O)Nc1cc(-c2ccccc2C)nn1CCO` (configuration not stated), -14.3%; as for `NC(=O)CSc1ccccc1NC(=O)C1CCCCC1`, -127%.

On to `CCC1COCCN1C(=O)NCc1cccc(-c2cnn(C)c2)c1` (configuration not stated), for which the cytotoxicity at 10 µM is -1.62%. Next, `CC(C)Cc1noc(COc2ccc(N(C)C(N)=O)cc2)n1`: 34.4%; `O=C(NC1CCCN(c2ccccc2Cl)C1)c1c[nH]nn1` (configuration not stated): -1.58%; `Cc1nn(C)c(C)c1C1CCCN1C(=O)Cc1cn2ccsc2n1` (configuration not stated): -45.2%. For `CC(C)C(C)(C#N)NC(=O)Cn1cc(I)cn1` (configuration not stated), the cytotoxicity at 10 µM was determined as 18.1%.

`CN(C(=O)c1cccc(OCC(F)F)n1)c1ccc2c(c1)CCO2`: the cytotoxicity at 10 µM was found to be 43%. As for `CCN(CC(=O)NC)S(=O)(=O)N1CCCCCC1`, the figure is 5.04%; as for `CCCc1nc(C)c(C(=O)NS(=O)(=O)c2ccc(C#N)cc2)s1`, -12%; as for `O=C(c1ccco1)N1CCCC1C1CCN(Cc2ccccc2)CC1` (configuration not stated), 0.821%.

In the case of `CN(C)c1cc(C(=O)NCCc2n[nH]c(=O)[nH]2)ccn1`, the cytotoxicity at 10 µM was -1.89%. As for `c1coc(CN2C[C@H](OCC3CCOCC3)[C@H]3COC[C@H]32)c1`, the figure is 0.127%. Next, `CS(=O)(=O)N[C@@H]1CCO[C@]2(CCN(C(=O)C3=CCCC3)C2)C1`: 0.693%; `CNc1nc(C(=O)N2CCC3(CCCN(CC4CC4)C3=O)C2)cs1` (configuration not stated): 5.33%; `CSCc1noc(C2CCC(=O)N(CCc3ccccc3)C2)n1` (configuration not stated): -6.72%. As for `COc1ccc(F)c(-c2ncccc2NC(=O)C(C)C)c1`, the figure is 5.69%; as for `CN(CCCOc1ccccc1Cl)C(=O)CN1CCCCCC1=O`, -9.63%. For the compound `CC(C)c1nc(N2CCC(N3CCSCC3)CC2)c2cnn(C)c2n1`, the cytotoxicity at 10 µM is -136%. For the compound `COc1ccc(C(=O)O)cc1-c1cccc2c1CCNC2`, the cytotoxicity at 10 µM turned out to be 0.979%.

Turning to `NCCc1n[nH]c(=O)n1-c1cccc(Cl)c1Cl`, the cytotoxicity at 10 µM is -2.38%. For `Cc1ncc(C(=O)N2CCC(N3CCc4ccccc4C3)CC2)c(O)n1`, the cytotoxicity at 10 µM was -0.745%.

Take `CN(Cc1cccc(-n2cccn2)c1)C(=O)c1ccnc(N)c1`: the cytotoxicity at 10 µM is -0.491%.

On to `CCn1nc(C)cc1S(=O)(=O)N1CCC2(CC(=O)NC2=O)C1` (configuration not stated), for which the cytotoxicity at 10 µM is 0.0942%.

Take `CN(c1ncccc1CNCc1ncc[nH]1)C1CCCCC1`: the cytotoxicity at 10 µM was -7.28%. Next, `CCN1CCC(CC(=O)N2CCN(c3ccccc3OC)CC2C)CC1` (configuration not stated): -4.9%; `CCOc1ccccc1C(C(=O)O)N(C)Cc1nc(C)c[nH]1` (configuration not stated): -5.18%; `Cc1nccn1CCCC(=O)N1CCN(c2cccnc2)CC1`: -4.98%. On to `COCCNS(=O)(=O)c1cccc2c1CN(C(=O)c1ccccc1)CC2`, for which the cytotoxicity at 10 µM is 5.54%. In the case of `COCCC1(CO)CCCN(Cc2ccc(F)c(C)c2)C1` (configuration not stated), the cytotoxicity at 10 µM is -1.31%. As for `Cc1cccc(CN2C[C@H]3OC(=O)N(CCCN4CCOCC4)[C@H]3C2)n1`, the figure is -6.85%; as for `CN1CCCC(c2n[nH]c3ncccc23)C1` (configuration not stated), -3.35%. Consider `CCc1nnc2n1CCN(C(=O)c1cc3c(F)cccc3[nH]1)C2`, for which the cytotoxicity at 10 µM came out at 6.41%. Consider `CCn1cnnc1C1CCN(C(=O)c2ccccc2F)CC1`, for which the cytotoxicity at 10 µM was -5.13%. Next, `Cc1nccn1-c1cc(CNC(=O)C2CCCO2)ccn1` (configuration not stated): -7.81%; `CCCc1n[nH]c(C2CN(C(=O)c3n[nH]c4ccccc34)CCO2)n1` (configuration not stated): -1.39%. Next, `COc1c(CNCCC(=O)NC2CCCC2)c(C(C)C)nn1C`: -4.41%; `CCc1nc(C2CCCN2Cc2ccn(C)c(=O)c2)no1` (configuration not stated): -4.25%; `Cc1cc(C)n(CC2CCCN2C(=O)c2c[nH]c(=O)c(Cl)c2)n1` (configuration not stated): 1.53%. With `Cc1cc(NC(=O)CNC2CCCN(c3cccnn3)C2)on1` (configuration not stated), the cytotoxicity at 10 µM was 5.98%.

As for `Cc1ccc(N2CCCC(NCC(=O)Nc3cc(C)nn3C)C2)nn1` (configuration not stated), the cytotoxicity at 10 µM was -1.18%.

Turning to `O=C(c1cnc(-c2ncccn2)s1)N1CCCC(n2cccn2)C1` (configuration not stated), the cytotoxicity at 10 µM is -2.85%. Next, `CCc1nc(CN(C)C2CCN(Cc3nnc(C4CCC4)o3)C2)no1` (configuration not stated): 0.239%. Turning to `O=S(=O)(CCNC1CCc2ncnn2C1)c1ccc(Cl)cc1` (configuration not stated), the cytotoxicity at 10 µM is -32.2%. Next, `O=C(Cc1cn2ccccc2n1)N1CCCC(n2cccn2)C1` (configuration not stated): -5.16%; `Cn1ccc(CN2CCN(CC3CC3)CC2)cc1=O`: -16.6%. As for `Cc1nc(CN(C)C2CCN(Cc3c(C)noc3C)C2)no1` (configuration not stated), the figure is 6.66%; as for `Cc1noc(C(C)N2CCN(Cc3cccc(C#N)c3)CC2)n1` (configuration not stated), -5.72%. As for `CN(Cc1ccco1)C(=O)CN1CCCC(Cn2cncn2)C1` (configuration not stated), the figure is -4%; as for `CCCc1n[nH]c(C2CN(C(=O)C3=COCCC3)CCO2)n1` (configuration not stated), -5.04%. As to `CC(C)c1noc(C(C)N2CCN(CCN3CCCC3=O)CC2)n1` (configuration not stated), the cytotoxicity at 10 µM was -10.6%. In the case of `Cc1ccc(C(=O)N2CCCS2(=O)=O)cc1Cl`, the cytotoxicity at 10 µM stood at 2.29%. For `O=C(CCNc1ncccn1)N1CCCC(n2ccnc2)C1` (configuration not stated), the cytotoxicity at 10 µM was found to be 0.289%. As for `Cc1cc(C)n(C2CN(CC(=O)NC3CCOCC3)C2)n1`, the figure is -3.92%; as for `CCOCCC(=O)N1CCCN(Cc2csc(CC)n2)CC1`, 3.9%; as for `Cc1cnn(CCNCc2nnc(C3CC3)o2)c1`, -7.89%. Next, `CC(C)COC(=O)N1CCC2(CCNC2)C1` (configuration not stated): -10.1%; `Cc1ncc(CN2CCCC(O)(c3ccc(F)cc3)CC2)n1C` (configuration not stated): -4.04%.

`c1ccc(CN2CCc3ncnc(C4CC4)c3CC2)nc1`: the cytotoxicity at 10 µM is -138%. As for `CCOc1cc(CN(C)CC(=O)O)ccc1OC(F)F`, the figure is 7.99%; as for `CNC(=O)c1cc2c(nc1NCC(C)C)CCN(CCOC)CC2`, -147%. For `CCc1ccc(CN2C[C@@H](C)C3(CCN(CC(=O)N(C)C)C3=O)C2)o1` (some centres not stated), the cytotoxicity at 10 µM was found to be 1.11%. Next, `COc1ccc(CN2CCc3[nH]nc(C(=O)N(C)C)c3C2)cc1`: 5.18%; `CC(C)CCN1C2(CCN(C(=O)CN(C)C)C2)c2ccccc2S1(=O)=O` (configuration not stated): -4.14%; `CN(C)C(=O)[C@@H]1C[C@@H]2CCN(C3CCOCC3)C[C@H]2O1`: 7.86%.

Take `Cc1cccc(CN2C[C@@H]3COC[C@]3(CNC(=O)N3CCCC3)C2)n1`: the cytotoxicity at 10 µM worked out at 1.05%. Next, `O=C(c1ccc[nH]1)N1C[C@@H]2CC[C@H]1CN(C1Cc3ccccc3C1)C2`: -1.85%; `COCCN1C[C@@H]2CC[C@H]1CN(CC(=O)Nc1ccn(C)n1)C2`: -8.39%.

On to `CCCS(=O)(=O)N1C[C@@H]2C[C@H](C(=O)N3CCN(C)CC3)[C@H](C1)O2`, for which the cytotoxicity at 10 µM was 1.47%. As for `CSc1ccccc1C(=O)N1C[C@@H]2CC[C@H]1CN(C(=O)N(C)C)C2`, the figure is -3.99%.
